Experimental findings from ChEMBL document CHEMBL1671709, “Small-molecule screening using a whole-cell viral replication reporter gene assay identifies 2-{[2-(benzoylamino)benzoyl]amino}-benzoic acid as a novel antiadenoviral compound” (Antimicrob Agents Chemother, 2010) are described below.

Calls of active or inactive are those of the source. The calls are words filed in the database; no cut-off is given here.

As usually defined, the inhibition is the share of the control response that was lost under treatment. As a reminder, the CC50 is the concentration that lowers cell viability or growth by half. Read a low CC50 as harm at low concentration. By EC50 is commonly meant the concentration that produces a half-maximal response.

Data set [1] has as its system Human adenovirus 5. Description: Antiviral activity against Human adenovirus type 5 infected in human A549 cells assessed as inhibition of viral replication by QPCR at 5 uM after 24 hrs. Format: functional, organism-based. The method, boiled down:
(§1)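 A549 cells (~10^5/well) seeded the day before; compound (0.5–15 µM) and 1 pg Ad virions per cell added together in DMEM with 1% FBS, final DMSO <1%. After 24 h at 37 °C, 5% CO2, cells harvested and DNA extracted. Viral genomes quantified by real-time PCR against Ad5 DNA standard curves, normalized to cellular RNase P. EC50 taken as 50% inhibition of replication; three independent duplicate experiments.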

Data set [2] relates to Human adenovirus 5. Description: Antiviral activity against Human adenovirus type 5 infected in human A549 cells assessed as inhibition of viral replication by QPCR at 15 uM after 24 hrs. The data set is classed as functional, organism-based. The method, boiled down:
as §1

Data set [3] relates to Human adenovirus 5. As to the kind of experiment: Inhibition of [35S]-labeled Human adenovirus type 5 F2853-5b binding to human A549 cells at 15 uM. Format: functional, organism-based. The method, boiled down: (§2)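 A549 cells detached with 0.05% EDTA, allowed to recover 1 h, then suspended in PBS with 1% FBS and 0.01% NaN3 (200,000/well) on ice. Compound at 5 and 15 µM final, DMSO <1%, plus 5 pg 35S-labeled Ad5 or Ad11p virions per cell, rocked 1 h on ice. Cells washed three times; bound radioactivity counted by liquid scintillation. Three independent duplicate experiments.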

Data set [4] can be described thus: Cytotoxicity against human K562 cells assessed as viable cells after 24 hrs by MTT assay. As to conditions: read-out: Activity. The data set is classed as cell-based. The method, boiled down:
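K562 cells (50,000/well) in phenol-red-free RPMI with 5% FBS, compound at 50 µM final (serial 25–0.78 µM in triplicate for dose-response), 24 h at 37 °C, 5% CO2, after the GFP fluorescence read. MTT added for 2 h, formazan dissolved in acidic isopropanol/Triton X-100, absorbance at 570 nm.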

In data set [5] the test system is A549. Description: Inhibition of [35S]-labeled Human adenovirus type 11p slobitski binding to human A549 cells at 15 uM. The data set is classed as functional, cell-based. The settings on record: Human adenovirus 11p. The method, boiled down:
as §2

The subject of data set [6] is Human adenovirus 5. As to the kind of experiment: Antiviral activity against Human adenovirus type 5 F2853-5b infected in human A549 cells assessed as inhibition of hexon protein expression after 24 hrs using propidium iodide by FACS analysis. As to conditions: in the assay text read “using anti-hexon monoclonal antibody” for “using propidium iodide”. Format: functional, organism-based. A digest of the protocol:
(§3)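 A549 cells (~2×10^5) seeded the day before. Compound (5 and 15 µM) added together with virus, 1 pg Ad5 or 0.5 pg Ad11p virions per cell, in DMEM with 1% FBS, DMSO <1%. After 24 h at 37 °C cells fixed in 2% paraformaldehyde and permeabilized with saponin. Stained with anti-hexon mouse monoclonal then Alexa Fluor 488 anti-mouse; read by flow cytometry. Two independent duplicate experiments.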
(In general: A flow cytometer gives signals particle by particle.)

The test system of data set [7] is A549. Description: Antiviral activity against Human adenovirus type 11p slobitski infected in human A549 cells assessed as inhibition of hexon protein expression after 24 hrs using propidium iodide by FACS analysis. The data set is classed as functional, cell-based. The settings on record: Human adenovirus 11p, in the assay text read “using anti-hexon monoclonal antibody” for “using propidium iodide”. The method, boiled down: as §3

Data set [8] in a line: Cytotoxicity against human A549 cells by XTT assay. Format: cell-based. The method, boiled down:
(§4)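 About 50,000 A549 cells seeded the day before; compound titrated in DMEM with 1% FBS for 24 h. XTT then added and incubated 2 h at 37 °C, with absorbance read at 450 nm. CC50 is the concentration leaving 50% of cells viable. Selectivity index is CC50 divided by the QPCR EC50 for each virus. Three independent duplicate experiments.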

Data set [9] can be described thus: Selectivity index, ratio of CC50 for human A549 cells to EC50 for Human adenovirus type 5. Format: toxicity, cell-based. The settings on record: read-out: Selectivity Index. The method, boiled down: as §4
A short description of data set [10]: Selectivity index, ratio of CC50 for human A549 cells to EC50 for Human adenovirus type 11p. The data set is classed as toxicity, cell-based. As to conditions: read-out: Selectivity Index. A digest of the protocol: as §4
Data set [11] concerns A549. Description: Cytotoxicity against human A549 cells assessed as dead cells at 15 uM after 24 hrs using PI by FACS analysis. Format: cell-based. The settings on record: a549, 24 h. A digest of the protocol:
(§5)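 A549 cells (2×10^5) seeded the day before in DMEM with 1% FBS; K562 cells (200,000) in RPMI 1640 with 5% FBS added just before compound. Compound at 5 and 15 µM, DMSO <1%, 24 h at 37 °C, 5% CO2. Cells washed, resuspended in PBS with 1 µg propidium iodide; dead cells counted by flow cytometry. Two independent duplicate experiments.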

For data set [12], the system named is K562. Description: Cytotoxicity against human K562 cells assessed as dead cells at 15 uM after 24 hrs using PI by FACS analysis. The data set is classed as cell-based. The settings on record: k562, 24 h. A digest of the protocol:
as §5

Data set [13] can be described thus: Cytotoxicity against human Fibroblast cells assessed as dead cells at 15 uM after 24 hrs using PI by FACS analysis. The data set is classed as cell-based.
The nature of data set [14]: Antiviral activity against Human adenovirus type 31 1315/63 infected in A549 cells assessed as inhibition of DNA replication by QPCR assay. Format: functional, cell-based, Human adenovirus 31. As to conditions: Human mastadenovirus A, 1315/63, A549. A digest of the protocol: (§6)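 A549 cells (about 10^5/well) were seeded the day before. Compound (0.5–15 µM, DMSO <1%) and 1 pg virions/cell were added together in DMEM with 1% FBS and held 24 h at 37°C. DNA was then extracted and viral genomes counted by TaqMan QPCR (AdDF probe, Ad5 or Ad11 DNA standards 5–5×10^5 copies), normalized to RNase P. EC50 is the 50% replication inhibition point, from at least two independent duplicate experiments.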

A short description of data set [15]: Antiviral activity against Human adenovirus type 11p slobitski infected in A549 cells assessed as inhibition of DNA replication by QPCR assay. The settings on record: Human mastadenovirus B. Format: functional, cell-based, Human adenovirus 11p. A digest of the protocol: as §6
Data set [16] concerns Human adenovirus 5. As to the kind of experiment: Antiviral activity against Human adenovirus type 5 F2853-5b infected in A549 cells assessed as inhibition of DNA replication by QPCR assay. The data set is classed as functional, organism-based. As to conditions: Human mastadenovirus C. The method, boiled down:
as §6

For data set [17], the system named is Human adenovirus D37. As to the kind of experiment: Antiviral activity against Human adenovirus type 37 1477 infected in A549 cells assessed as inhibition of DNA replication by QPCR assay. Format: functional, organism-based. As to conditions: Human mastadenovirus D, 1477, A549. A digest of the protocol: as §6
A short description of data set [18]: Antiviral activity against Human adenovirus type 4 RI-67 infected in A549 cells assessed as inhibition of DNA replication by QPCR assay. Format: functional, cell-based, Human adenovirus 4. The settings on record: Human mastadenovirus E, RI-67, A549. The method, boiled down:
as §6

Data set [19] is described as follows: Antiviral activity against Human adenovirus type 41 Tak infected in A549 cells assessed as inhibition of DNA replication by QPCR assay. Format: functional, cell-based, Human adenovirus 41. As to conditions: Human mastadenovirus F. The method, boiled down: as §6
The nature of data set [20]: Antiviral activity against Human adenovirus type 11p in human K562 cells harboring green fluorescent protein-expressing RCAd11pGFP vector assessed as inhibition of RCAd11pGFP genome expression at 50 uM relative to untreated control. As to conditions: Human mastadenovirus B. The data set is classed as functional, Human adenovirus 11p. The method, boiled down:
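Single-point screen done once in K562 cells (50,000/well) in phenol-red-free RPMI with 5% FBS, with RCAd11pGFP at 1 pg/cell. Compound was at 50 µM final, from a 5 mM DMSO stock. Each plate held six DMSO-only uninfected wells and six infected DMSO wells. After 24 h at 37°C in 5% CO2, GFP fluorescence was read at 485 nm, then MTT viability.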

The nature of data set [21]: Antiviral activity against Human adenovirus type 11p in human K562 cells harboring green fluorescent protein-expressing RCAd11pGFP vector assessed as inhibition of RCAd11pGFP genome expression. Format: functional, cell-based, Human adenovirus 11p. The settings on record: Human mastadenovirus B. The method, boiled down:
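K562 cells (50,000/well) in phenol-red-free RPMI with 5% FBS, infected with RCAd11pGFP at 1 pg/cell. The 5 mM DMSO stock was diluted 1:1 serially from 25 to 0.78 µM, with final DMSO <1%, run in triplicate.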

The subject of data set [22] is A549. Description: Antiviral activity against Human adenovirus type 11p in human A549 cells harboring green fluorescent protein-expressing RCAd11pGFP vector assessed as inhibition of RCAd11pGFP genome expression. The data set is classed as functional, cell-based. The settings on record: Human adenovirus 11p.
Data set [23] deals with Human adenovirus 5. Description: Antiviral activity against Human adenovirus type 5 infected in human A549 cells assessed as inhibition of viral replication by QPCR after 24 hrs. The data set is classed as functional, organism-based. The settings on record: Human mastadenovirus C, A549, 24 h. The method, boiled down:
as §1

Data set [24] is described as follows: Antiviral activity against Human adenovirus type 11p infected in human A549 cells assessed as inhibition of viral replication by QPCR after 24 hrs. The data set is classed as functional, cell-based, Human adenovirus 11p. As to conditions: Human mastadenovirus B, A549, 24 h. A digest of the protocol:
as §1

As to `O=C(Nc1ccccc1C(=O)O)c1ccccc1`, the inhibition entry in data set [1] and in data set [2] was “inactive” throughout.

With `O=C(Nc1ccccc1C(=O)Nc1ccccc1C(=O)Nc1ccccc1C(=O)O)c1ccccc1`, the inhibition result in data set [1] and in [2] was “inactive” throughout.

Regarding `O=C(Nc1ccccc1C(=O)Nc1ccccc1C(=O)O)c1ccccc1`, the inhibition result in data set [3] and in [5] was “inactive” in each case. In addition, the viability at 24 h in data set [4] was found to be 100%. The inhibition entry in data set [6] and in data set [7] was “Dose-dependent effect” each time. Moreover, the CC50 in data set [8] came out at 199 µM. The selectivity ratio is 54 in data set [9] and 68 in data set [10]. The Activity in data set [11], in data set [12] and in data set [13] was below 2% each time. The EC50 in [14] is 3.9 µM; in data set [15] it was 2.9 µM; in data set [16] it was 3.7 µM; in [17] it was 4.7 µM; in data set [18], 3.6 µM; in data set [19], 2.4 µM. Besides, the results for the EC50 in data set [21], in data set [23] and in data set [24] were 28.6 µM, 3.7 µM and 2.9 µM, respectively. Further, the inhibition at 50 µM in data set [20] is 100%. The inhibition entry in data set [22], in [1] and in data set [2] was “Active” in each case.

Regarding `Nc1ccn(C[C@@H](CO)OCP(=O)(O)O)c(=O)n1` [CIDOFOVIR], the EC50 is 16.5 µM in data set [15] and 19.9 µM in data set [16].
